NR2E3 ag-1: activates human photoreceptor nuclear receptor NR2E3; Q9Y5X4; GST-NR2E3/biotin-RetCOR TR-FRET, 1536-well; inhibition of corepressor binding, % at 4.78 µM; hit rate 0.12% among 320,000; AID 2300;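 active = percent inhibition above the cutoff of mean plus 3 SD of all tested compounds, set per screening campaign, cut at about 20% in these data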;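 also: 0% = DMSO wells and 100% = biotin wells as full block of FRET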
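Material: NR2E3–RetCOR corepressor complex / Incubation: Compound–protein incubation for 5 h at 4 °C / Dosing: compound at 4.8 µM, single dose / Detection: time-resolved FRET / Benchmarks: high control biotin, low control 0.6% DMSO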
MC4R barr agon: activates human MC4R beta-arrestin recruitment | U2OS MC4R beta-arrestin complementation, luminescence; percent of melanotan II response, DMSO zero | activation, % at 8.9 µM | P32245 | hit rate 0.98% among 360,000 | AID 540308;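 active = activation above a per-plate cutoff, the mean activation of sample wells on that plate plus 3 SD, cut at about 8% in these data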
Target sequence (P32245 whole entry, looked up): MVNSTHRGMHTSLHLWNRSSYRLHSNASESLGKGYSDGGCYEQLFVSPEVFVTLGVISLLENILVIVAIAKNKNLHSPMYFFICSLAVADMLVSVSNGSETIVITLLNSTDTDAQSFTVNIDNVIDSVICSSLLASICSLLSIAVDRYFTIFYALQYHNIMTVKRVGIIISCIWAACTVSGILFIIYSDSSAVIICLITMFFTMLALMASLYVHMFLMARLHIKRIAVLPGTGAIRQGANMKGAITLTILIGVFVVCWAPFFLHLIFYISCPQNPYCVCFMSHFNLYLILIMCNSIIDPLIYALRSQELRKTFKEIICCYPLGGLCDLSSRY
Rev-erbA mod: Rev-erb alpha (human) modulation; Rev-erbα–FITC-DNA binding, fluorescence polarization, 90 min; AID 1259318; activity, % at 10 µM; hit rate 0.79% among 370,000;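 active = activity above about 14%, limit read from the data; passing the limit was not always enough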;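 also: 0% = DMSO wells with 35 nM protein and 100% = DMSO wells with 750 nM protein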
MC4R antagonist: human MC4R antagonism in cAMP assay; AID 540295; P32245; hit rate 0.48% among 360,000; inhibition, % at 6.5 µM; MC4R-expressing cells, MTII-stimulated cAMP, LANCE TR-FRET;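 active = inhibition above its plate's cutoff, the mean of tested wells on that plate plus 3 SD, cut at about 29% in these data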;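 also: 0% = Melanotan II alone and 100% = Melanotan II plus saturating MCL0020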
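Assay system: U2OS cells stably expressing human melanocortin 4 receptor (MC4R) / Dosing: 6.5 µM / Timing: compound 30 min, challenge 1 h, detection 1 h / Measured by: Eu-cAMP/anti-cAMP TR-FRET, emission 671 nm / Replicates: singlicate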
NR2E3 ag-2: agonists of human NR2E3 nuclear receptor; Q9Y5X4; AID 602229; inhibition of corepressor binding, % at 3.98 µM; CHO-S Gal4-NCOR/VP16-NR2E3 two-hybrid, luciferase; hit rate 0.35% among 360,000;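 active = inhibition above the mean of all tested compounds plus 3 SD, cut at about 70% in these data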;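 also: 0% = DMSO with NR2E3 transfected cells and 100% = cells lacking NR2E3 construct; higher means lower luciferase signal from less NR2E3 corepressor binding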
PG9 Ab binder: PG9 antibody binding by small molecule | TR-FRET gp120-PG9 antibody binding | inhibition, % at 6.7 µM | hit rate 0.43% among 360,000; in the data active = inhibition above about 8.5%
NR1D1 mod conf: Rev-erb alpha (human) modulation, hit confirmation. shares compounds with Rev-erbA mod. Rev-erb alpha FITC-DNA binding, fluorescence polarization, 90 min. activation, % at 25 µM. hit rate 61% among 3,000;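 active = activation at or above a set limit, or at least 3 SD above the negative control mean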;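 also: 0% = 35 nM protein with DMSO and 100% = 750 nM protein high control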
RORg counter: RORgamma DNA-binding activity, dose-response counter-screen; shares compounds with Rev-erbA mod; AID 1259320; IC50, µM; purified RORgamma protein-FITC-DNA binding, fluorescence polarization; hit rate 8% among 910;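 active = Compounds whose fitted half-maximal concentration for disrupting protein-DNA binding is below 10 micromolar; the record names Rev-erb in its text, so the target is in doubt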
The depositor's hits bear a star; i = inactive; x = not tested or not shown. This is a sample that favours compounds with a hit; in the whole collection about 2.7% have one here.

SMILES | NR2E3 ag-1 | MC4R barr agon | Rev-erbA mod | MC4R antagonist | NR2E3 ag-2 | PG9 Ab binder | NR1D1 mod conf | others
Cc1cc(C)c(Cn2c3ccccc3c3cnn(CC(=O)NCc4ccccn4)c(=O)c32)c(C)c1 | 2 | 0 | 39* | 1 | 5 | 4 | 18*
N#C/C(C(=O)Oc1ccccc1)=C1/Nc2ccccc2-c2ccccc21 | x | 0 | 44* | 6 | -7 | 2 | 31*
COc1ccc(S(=O)(=O)N2CCOCC2)cc1NC(=O)CCCOc1ccc(C(C)=O)cc1 | x | -1 | 1 | 6 | 6 | 0 | x
COC(=O)c1ccc(N/C=C\C(=O)c2ccc3c(c2)OCO3)cc1 | 0 | -3 | 118* | 2 | -23 | 0 | 44* | RORg counter=>40
CC(C)CCN(C)C1CCN(C(=O)Nc2ccc3c(c2)OCO3)CC1 | x | x | -2 | x | x | x | x
C[C@@H](NC(=O)C[C@H]1CC[C@H]2[C@@H](COc3ccc(NC(=O)Nc4ccccc4)cc3C(=O)N2C)O1)c1ccccc1 | x | x | 26* | x | x | x | 20*
CC1CC(=O)Nc2ccccc2N1S(=O)(=O)c1ccc(C(F)(F)F)cc1 (centres undefined) | -1 | -4 | -5 | 0 | 3 | -2 | x
Cc1cc(=O)oc2c(C)cc(C(C)(C)C)cc12 | x | 3 | 27* | -5 | 7 | 0 | 26*
c1ccc(-c2nc3ccccc3c3nc4ccccc4n23)cc1 | -1 | -1 | 22* | -1 | -28 | 0 | -2
O=C1c2c(Br)c(Br)c(Br)c(Br)c2C(=O)N1c1ccccn1 | 3 | -1 | 276* | 6 | -39 | 0 | 391* | RORg counter=>40
CC(C)C(C)NC(=O)CSc1nnc(-c2c[nH]c3ccccc23)o1 (centres undefined) | 0 | 1 | -7 | -3 | -23 | -1 | x
Cc1ccc(N2C(=O)c3cccc4c(C(=O)O)ccc(c34)C2=O)cc1 | 2 | x | 2 | x | x | -1 | x
CCOC(=O)c1sc(NC(=O)CN2C(=O)NC3(CCC(C)CC3)C2=O)c(C(=O)OCC)c1C (centres undefined) | -2 | 0 | 36* | -3 | 15 | 0 | 20*
COC(=O)C1=C(C(=O)OC)[C@@H]2Nc3ccccc3[C@@]23C[C@@H](C(=O)OC)N(C(=O)c2cccs2)C3=N1 | 0 | 2 | -1 | -7 | 2 | 2 | x
COc1ccc(-c2cc(C3CC3)nc(SCC(=O)c3cccs3)c2C#N)cc1 | 3 | 0 | 88* | 10 | 16 | 0 | 110* | RORg counter=>40
COc1ccc(CNC(=O)CSc2nc(-c3ccccc3)cc(-c3cccs3)c2C#N)cc1 | 0 | -1 | 9 | 2 | -27 | 3 | x
Cc1c(C(=O)Nc2ccncc2)sc2nc(-c3ccc(F)cc3)cn12 | -76 | 3 | 39* | -2 | 4 | -1 | 38* | RORg counter=>40
Cc1ccc(Sc2cnc3ccccc3n2)cc1 | 5 | 6 | 40* | 5 | -45 | 6 | 33* | RORg counter=>40
CCOC(=O)c1c(NC(=O)C2Cc3ccccc3C(=O)O2)sc2c1CCCC2 (centres undefined) | 0 | 1 | 35* | 5 | 19 | -1 | 14*
CC1CC(C)CN(S(=O)(=O)c2ccc3c(c2)n(C)c(=O)c(=O)n3C)C1 (centres undefined) | 1 | -2 | 66* | -4 | -16 | 2 | 0
Cc1c(Br)c([N+](=O)[O-])nn1CC(=O)NCCc1ccc(Cl)cc1 | -2 | 0 | 4 | -2 | -13 | -1 | x
COc1ccc2c(C)cc(SCC(=O)Nc3cccnc3Cl)nc2c1 | -2 | 0 | 59* | 5 | -1 | 1 | 69* | RORg counter=i
COc1cc2cc(C(=O)N3CCc4ccccc4C3)[nH]c2cc1OC | 0 | 6 | 28* | 17 | -15 | 1 | 11
O=C1c2ccccc2C(=O)N1Cc1ccco1 | -4 | -2 | 1 | 11 | -4 | 3 | x
O=C(OCC(=O)N1CCC(Cc2ccccc2)CC1)c1cccnc1Cl | x | 2 | 3 | -5 | 3 | -2 | x
SMILES | NR2E3 ag-1 | MC4R barr agon | Rev-erbA mod | MC4R antagonist | NR2E3 ag-2 | PG9 Ab binder | NR1D1 mod conf | others
Cc1cc(Br)cn2c(Cc3ccccc3C(F)(F)F)c(-c3cccc(Cl)c3)nc12 | x | x | 24* | x | x | 1 | 0
COc1ccccc1N1C(=O)C2C(C(=O)c3ccccc3)=NN(c3ccccc3)C2C1=O (centres undefined) | 2 | -2 | -1 | 5 | 11 | 0 | x
O=C(CCCCCn1c(=S)[nH]c2cc3c(cc2c1=O)OCO3)N1CCN(c2ccccc2)CC1 | -1 | 2 | -1 | 18 | -13 | -3 | x
COc1cc([N+](=O)[O-])ccc1NC(=O)Nc1ccc(C(=O)N2CCCC2)cc1 | 1 | -2 | 2 | 13 | -32 | 0 | x
Cc1c(N2C(=O)/C(=C\c3ccc(N(C)C)cc3)N(C)C2=S)c(=O)n(-c2ccccc2)n1C | -7 | -4 | 25* | -9 | 1 | -19 | 20*
CCN1C(=O)/C(=C/C=C2/SCCN2C)SC1=S | 0 | 1 | 78* | -2 | -105 | -8 | 148* | RORg counter=i
CCOc1nc(-c2ccccc2)ccc1-c1noc(-c2ccncc2)n1 | 5 | -3 | 29* | 7 | -8 | 3 | 24*
CC1CCc2c(C(=O)NCC3CCCO3)csc2C1 (centres undefined) | 1 | -2 | 2 | 7 | -41 | 1 | x
Cc1c(Br)ccc(NC(=O)Cn2nc(-c3cccs3)ccc2=O)c1C | -49 | 1 | 50* | 7 | 18 | 1 | 42* | RORg counter=>40
COC(=O)c1sc(C(F)(F)F)c(-c2ccccc2)c1S(=O)(=O)N1CCCC1 | -1 | 0 | 24* | 22 | -38 | 0 | 27*
Cc1cc(Br)ccc1NC(=O)c1sc2ncnc(N3CCN(c4ccccn4)CC3)c2c1C | -2 | -1 | 69* | -14 | -18 | -3 | 8
Cc1nn(C)c(C)c1CN(C)S(=O)(=O)c1ccc(F)cc1 | 5 | -1 | 1 | 6 | 11 | -1 | x
CCOC(=O)c1c(NC(=O)C2CCCO2)sc(C(=O)OC(C)(C)C)c1C (centres undefined) | -1 | -1 | 46* | 5 | -8 | 1 | 31*
CC(/C=C/c1ccccc1)=N\NC(=O)CSc1ccccn1 | -5 | 1 | -1 | -6 | -21 | -1 | x
Nc1nnc(CCS(=O)(=O)c2cc(Cl)ccc2Cl)s1 | -2 | 1 | -2 | 5 | -18 | 0 | x
CN(CCCS(=O)(=O)[O-])c1ccc(/C=C/c2ccc3ccccc3[n+]2C)cc1 | x | 0 | 0 | -9 | -7 | -24 | x
